In the array DNA melting data of Ke et al. (doi:10.1101/2024.01.08.574731) one finds folding enthalpy and Tm data, which are given here for 37 sequences.

A short description of data set [1]: folding enthalpy; higher = less favourable; fluorescence melt of hairpins on a sequencing array, two-state fit. The settings on record: sodium 0.088 M. In short, it runs like this: (§1)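 Cy3 fluorescence of library hairpins on a sequenced MiSeq flow cell, with annealed Cy3 and quencher oligos, was imaged in 50 mM Na-HEPES pH 8.0, 25 mM NaCl in 2.5 °C steps up to 60 °C. Signals were normalised to pre-quench Cy3 and to control variants. Melting temperature and folding enthalpy came from bootstrapped two-state fits, inverse-variance combined over four replicates. Fitted temperatures were raised by 9.35 °C to match UV melts.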

Data set [2] is described as follows: melting temperature; fluorescence melt of hairpins on a sequencing array, two-state fit, raised by 9.35 °C to match UV melts. The settings on record: sodium 0.088 M. In short, it runs like this:
as §1

Consider GTTATCCGAAAGGAAAC (((.(((....)))))), for which, in data set [1], the folding enthalpy was -14.5 kcal/mol. Also, the Tm in data set [2] amounted to 31.5 °C.

On to GTTATCCGAAAGGACAAC (((.(((....))).))), for which, in data set [1], the folding enthalpy is -26.3 kcal/mol. In data set [2], the Tm is 39.6 °C.

GTTATCGAAAGATGAAC ((((((....))).))): in data set [1], the folding enthalpy was -13.2 kcal/mol. For the same sequence, the Tm in data set [2] was determined as 26.4 °C.

Consider GTTATGCGAAAGCAGAAC (((.(((....))).))), for which the folding enthalpy in data set [1] was -31.5 kcal/mol. Also, the Tm in data set [2] came out at 55.9 °C.

With GTTATGGGAAACCATAGC (.(((((....))))).), the folding enthalpy in data set [1] was -24.1 kcal/mol. In addition, the Tm in data set [2] came to 36.9 °C.

With GTTATTGGAAACAATAAC (((((((....))))))), in data set [1], the folding enthalpy is -35 kcal/mol. Besides, in data set [2], the Tm was determined as 49.7 °C.

For the sequence GTTCAACGAAAGTTAAAC (((.(((....))).))), in data set [1], the folding enthalpy is -18.6 kcal/mol. The Tm in data set [2] was 30.7 °C.

With GTTCAAGAAATTGAAC ((((((....)))))), in data set [1], the folding enthalpy is -29.2 kcal/mol. In data set [2], the Tm stood at 45.1 °C.

Regarding GTTCAAGCGAAAGCTAAC (((..(((....)))))), the folding enthalpy in data set [1] is -11.4 kcal/mol. Further, the Tm in data set [2] stood at 24.9 °C.

As for GTTCACCGAAAGGTAAC (((.(((....)))))), the folding enthalpy in data set [1] was -16.3 kcal/mol. Also, in data set [2], the Tm turned out to be 36.3 °C.

As to GTTCACCGAAAGGTCAAC (((.(((....))).))), the folding enthalpy in data set [1] is -18.4 kcal/mol. In addition, the Tm in data set [2] came to 33 °C.

As for GTTCACGAAAGTGAAAAC ((((((....)))..))), in data set [1], the folding enthalpy was -11.7 kcal/mol. Besides, in data set [2], the Tm was determined as 40.5 °C.

For the sequence GTTCACGAAAGTGGGAAC ((((((....)))..))), the folding enthalpy in data set [1] is -13.3 kcal/mol. Besides, the Tm in data set [2] is 35.4 °C.

GTTCACGGAAACATGAAC (((((.(....).))))): the folding enthalpy in data set [1] was -21.1 kcal/mol. Also, in data set [2], the Tm came out at 36.6 °C.

For GTTCACGGAAACGTGGAC ((.((((....)))).)), the folding enthalpy in data set [1] was -29.2 kcal/mol. Further, the Tm in data set [2] turned out to be 52.8 °C.

For the sequence GTTCACTCGAAAGAGAAC (((..(((....)))))), in data set [1], the folding enthalpy is -9.99 kcal/mol. Moreover, the Tm in data set [2] worked out at 27.8 °C.

As for GTTCAGCGAAAGCTTAAC (((.(((....))).))), in data set [1], the folding enthalpy is -30.2 kcal/mol. In data set [2], the Tm came to 40.9 °C.

Turning to GTTCAGGGAAACTTGAGC (.(((.(....).))).), the folding enthalpy in data set [1] is -18.4 kcal/mol. Moreover, the Tm in data set [2] stood at 30.2 °C.

On to GTTCCAGGAAACTGGAAC (((((((....))))))), for which the folding enthalpy in data set [1] was -42.2 kcal/mol. The Tm in data set [2] is 60.4 °C.

As to GTTCCAGGAAACTGGAGC (.(((((....))))).), the folding enthalpy in data set [1] is -19.6 kcal/mol. Also, in data set [2], the Tm worked out at 47.2 °C.

As for GTTCCCGAAAGGGAAAC ((((((....))).))), the folding enthalpy in data set [1] was -12.6 kcal/mol. The Tm in data set [2] worked out at 49.6 °C.

Turning to GTTCCCGAAAGGGACAAC ((((((....)))..))), the folding enthalpy in data set [1] was -8.79 kcal/mol. For the same sequence, the Tm in data set [2] was 33.6 °C.

For the sequence GTTCCCGGAAACGAGAAC ((((.((....)).)))), the folding enthalpy in data set [1] is -30.2 kcal/mol. Also, the Tm in data set [2] turned out to be 40.8 °C.

For GTTCCGAAAGGAAC (((((....))))), the folding enthalpy in data set [1] is -29.5 kcal/mol. Besides, the Tm in data set [2] was 66.9 °C.

Regarding GTTCCGCGAAAGCGCAAC (((.(((....))).))), the folding enthalpy in data set [1] was -13.3 kcal/mol. Further, the Tm in data set [2] is 38.4 °C.

As to GTTCCGGGAAACCGGAGC (.(((((....))))).), the folding enthalpy in data set [1] is -22.4 kcal/mol. The Tm in data set [2] came to 53.6 °C.

Consider GTTCCGGGAAACTGGAGC (.(((.(....).))).), for which the folding enthalpy in data set [1] was -21.2 kcal/mol. Also, in data set [2], the Tm worked out at 36.1 °C.

Regarding GTTCCTCGAAAGAGCAAC (((.(((....))).))), the folding enthalpy in data set [1] is -14.3 kcal/mol. For the same sequence, in data set [2], the Tm was 29.4 °C.

Take GTTCGACGAAAGTCAAAC (((.(((....))).))): in data set [1], the folding enthalpy is -21.3 kcal/mol. Moreover, the Tm in data set [2] came out at 41.7 °C.

As for GTTCGACGAAAGTCAAC (((.(((....)))))), the folding enthalpy in data set [1] is -15.8 kcal/mol. Also, in data set [2], the Tm stood at 36.8 °C.

Turning to GTTCGAGAAATCGAAC ((((((....)))))), the folding enthalpy in data set [1] was -39.8 kcal/mol. Also, in data set [2], the Tm was found to be 54.9 °C.

As to GTTCGAGGAAACTCGAAC (((((((....))))))), in data set [1], the folding enthalpy is -42.3 kcal/mol. In addition, the Tm in data set [2] is 65 °C.

For GTTCGAGGAAACTTGGAC ((.(.((....)).).)), the folding enthalpy in data set [1] was -16 kcal/mol. Moreover, the Tm in data set [2] was 31.2 °C.

Consider GTTCGCCGAAAGGCAAC (((.(((....)))))), for which the folding enthalpy in data set [1] is -12.5 kcal/mol. Moreover, in data set [2], the Tm was determined as 43.3 °C.

On to GTTCGCGAAAGCGGCAAC ((((((....)))..))), for which the folding enthalpy in data set [1] is -10.2 kcal/mol. Besides, in data set [2], the Tm stood at 26.8 °C.

Take GTTCGCGAAAGCGGTAAC ((((((....)))..))): the folding enthalpy in data set [1] was -11 kcal/mol. The Tm in data set [2] amounted to 30.7 °C.

On to GTTCGCGAAAGCGTAAC ((((((....))).))), for which, in data set [1], the folding enthalpy is -13.8 kcal/mol. Further, the Tm in data set [2] was 48 °C.
